“Also recorded” adds a separate entry of the source.
What was measured:
[1] = system: guinea pig airway smooth muscle contracted with 1 μM substance P; experiment: Relaxation of substance P-contracted guinea pig tracheal rings
ova s/c BALB/c mice [2] = experiment: Airway hyperresponsiveness; type: in vivo, mouse
[3] = Pharmacokinetic profile in mouse blood, lungs and brain; type: in vivo
Summary of the method: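 Mice received a single oral gavage of 25 mg/kg test compound, suspended by grinding with PEG and then adding 2% HPMC (final vehicle 2% HPMC, 2.5% PEG). Blood, lung and brain were sampled over time and analysed by LC-MS/MS. Tmax, Cmax, AUC and elimination rate constant were calculated from the concentration-time profiles.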

[4] = In vitro microsomal stability, human; type: in vitro ADME
[5] = In vitro microsomal stability, mouse; type: in vitro ADME
[6] = Mouse plasma protein binding; type: in vitro ADME
mice = experiment: Sensorimotor coordination study using a rotarod apparatus; type: in vivo, mouse; conditions: 100 mg/kg oral; 15 rpm, 3 minutes, three time points
Summary of the method: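 Mice were dosed orally with 100 mg/kg test compound or vehicle (2% HPMC, 2.5% PEG), n = 9. They were tested on a rotarod at 15 rpm for up to 3 min at three time points, and time balanced was recorded. The control was diazepam 5 mg/kg i.p. in 5% DMSO/35% propylene glycol/60% PBS.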

[7] = system: CD4+ T lymphocytes isolated from ova s/c mice; experiment: Automated patch clamp with CD4+ T lymphocytes in the presence of 600 nM GABA; type: cell-based, mouse
Summary of the method: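 Splenic CD4+ T cells from ova s/c BALB/c mice were magnetically enriched after RBC lysis, then suspended at 5x10^6 cells/ml in extracellular solution (pH 7.4) with CsCl-based intracellular solution (pH 7.2). Automated whole-cell patch clamp was held at −80 mV. Test compound (final DMSO 0.1%) was applied for 3 s with 600 nM GABA, which was set as 100%. Eight independent runs, n = 12. EC50 and top came from a sigmoidal fit.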

α1-3,5β3γ2 GABAARs = type: cell-based; conditions: 0.1 μM or 1 μM, current evoked by GABA
Summary of the method: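 Cells were transiently transfected with the indicated α subunit plus β3 and γ2L. Mean enhancement of the GABA-evoked current by 0.1 or 1 μM test compound was measured by patch clamp, n = 5, mean ± SEM.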

peripheral GABAAR = experiment: NIMH Psychoactive Drug Screening Program; type: binding; conditions: 10 μM
ova s/c BALB/c mice [8] = experiment: Quantification of airway inflammatory cells in BALF by flow cytometry; type: in vivo, mouse
ova s/c mice [9] = experiment: EdU staining of lung sections; type: in vivo, mouse; conditions: 100 mg/kg; compared to vehicle-treated ova s/c mice
Summary of the method: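 Ova s/c mice were dosed orally with test compound 100 mg/kg b.i.d. for 5 days or with vehicle. They received EdU 100 mg/kg i.p. once and were euthanized 4 h later. Lungs were formalin-fixed and paraffin-embedded, and 6 μm sections were permeabilized with 0.5% Triton X-100 for 20 min. EdU was click-labelled with Alexa Fluor 488 azide for 30 min in the dark, with Hoechst 33342 counterstain. Sections were read by fluorescence microscopy.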

ova s/c mice [10] = experiment: Mucin volume density in lung sections; type: in vivo, mouse
ova s/c mice [11] = experiment: Cytokine expression in lung homogenate; type: in vivo, mouse; conditions: 100 mg/kg p.o. twice daily 5 days
Summary of the method: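 Male Balb/c mice were ova/alum-sensitized i.p. on days 0, 7 and 14, then challenged i.n. with ova for 5 days. During challenge they received test compound 100 mg/kg or vehicle (2% HPMC, 2.5% PEG) by oral gavage b.i.d. for 5 days. Snap-frozen whole lung was homogenized in T-PER with protease inhibitors and spun 10,000 rpm for 5 min. Supernatant went to a Th1/Th2/Th17 cytometric bead array on flow cytometry. n = 10/group, one-way ANOVA versus vehicle.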

SMILES: C[C@H]1N=C(c2ccccc2F)c2cc(Br)ccc2-n2cnc(C(=O)O)c21 [MIDD0301]
- time to partial relaxation of muscle constriction ([1]; 25 μM in organ bath): ≤ 15 min
- reversibility of relaxation effect ([1]; ASM washed with buffer and contracted again with substance P): reversible
- pharmaceutically active concentration in tissue ([1]; assuming tracheal concentration is 10% of organ bath concentration): single digit micromolar concentration
- smooth muscle relaxation compared with compound 2 ([1]; comparison with compound 2 data of ref 13): more pronounced smooth muscle relaxation
- concentration giving significant relaxation of pre-contracted smooth muscle ([1]; substance P 1 μM, 60 minute assay, vs vehicle 0.1% DMSO): ≥ 25 µM
- effect on AHR (sRaw) (ova s/c BALB/c mice [2]; 20 mg/kg p.o. b.i.d. 5 days, 12.5 mg/ml methacholine): downward trend; also recorded: did not reduce AHR significantly
- effect on AHR (sRaw) (ova s/c BALB/c mice [2]; 50 mg/kg p.o. b.i.d. 5 days, 12.5 mg/ml methacholine): sufficient to overcome induced AHR
- effect on AHR (sRaw) (ova s/c BALB/c mice [2]; 100 mg/kg p.o. b.i.d. 5 days, 12.5 mg/ml nebulized methacholine): significantly reduced AHR
- blood brain barrier penetration ([3]; 25 mg/kg single oral): Poor
- Tmax ([3]; blood and lung, 25 mg/kg single oral): ≤ 40 min
- AUC ([3]; blood, 25 mg/kg single oral): 2087.1 µg·min/g
- Cmax ([3]; blood, 25 mg/kg single oral): 8.24 µg/g
- half-life ([3]; blood, 25 mg/kg single oral): 836 min
- rate of elimination ([3]; blood, 25 mg/kg single oral): 0.001 min⁻¹
- AUC ([3]; brain, 25 mg/kg single oral): 107.7 µg·min/g
- elimination rate compared with blood ([3]; lung tissue, 25 mg/kg single oral): somewhat faster
- AUC ([3]; lung, 25 mg/kg single oral): 1390.5 µg·min/g
- Cmax ([3]; lungs, 25 mg/kg single oral): 4.39 µg/g
- half-life ([3]; pharmacokinetic studies, as stated in abstract): ~840 min
- microsomal stability t1/2 [4]: 1546 min
- microsomal stability t1/2 [5]: 549 min
- plasma protein binding [6]: 88%
- sensorimotor inhibition on rotarod (mice): absence of sensorimotor inhibition
- concentration at which current change saturated ([7]; 600 nM GABA): 100 nM
- maximal potentiation ([7]; 600 nM GABA = 100 %): 512%
- EC50 ([7]; read-out: EC50 of current potentiation, 600 nM GABA): 17 nM
- activation of GABAARs among alpha subtypes tested (α1-3,5β3γ2 GABAARs): activating GABAARs strongly
- binding (peripheral GABAAR): no significant binding
- number of BALF CD4+ T cells (ova s/c BALB/c mice [8]; 20 mg/kg p.o. b.i.d. 5 days): significantly reduced
- number of BALF CD4+ T cells (ova s/c BALB/c mice [8]; 50 mg/kg p.o. b.i.d. 5 days): significantly reduced
- BALF F4/80+ cells (macrophages) (ova s/c BALB/c mice [8]; 100 mg/kg p.o. b.i.d. 5 days): reduced their numbers significantly
- BALF Siglec F+ cell population (eosinophils/alveolar macrophages) (ova s/c BALB/c mice [8]; 100 mg/kg p.o. b.i.d. 5 days): reduced their numbers significantly
- number of BALF CD4+ T cells (ova s/c BALB/c mice [8]; 100 mg/kg p.o. b.i.d. 5 days): significantly reduced
- total inflammatory cells (CD45+) in BALF (ova s/c BALB/c mice [8]; 100 mg/kg p.o. b.i.d. 5 days): significant suppression
- EdU cell staining of lung sections (alveolar region) (ova s/c mice [9]): reduced cell staining
- mucous production in the airways (mucin volume density) (ova s/c mice [10]; 20 mg/kg b.i.d. 5 days): did not produce a significant change
- mucous production in the airways (mucin volume density) (ova s/c mice [10]; 50 mg/kg b.i.d. 5 days): did not produce a significant change
- mucous production in the airways (mucin volume density) (ova s/c mice [10]; 100 mg/kg b.i.d. 5 days): did not produce a significant change
- IFN-γ concentration in lung homogenates (ova s/c mice [11]): not altered significantly
- IL-2 concentration in lung homogenates (ova s/c mice [11]): not altered significantly
- IL-6 concentration in lung homogenates (ova s/c mice [11]): not altered significantly
- IL-10 expression in the lung (ova s/c mice [11]): not significantly altered
- IL-17A levels in lung homogenates (ova s/c mice [11]): significantly reduced
- lung TNF-α levels (ova s/c mice [11]): decreased
- IL-4 levels in lung homogenates (ova s/c mice [11]; vs vehicle-treated ova s/c mice): reduced

SMILES: OCc1cc(C(O)CNCCCCCCOCCCCc2ccccc2)ccc1O (stereo not shown) [salmeterol, reference compound]
- effect on AHR (sRaw) (ova s/c BALB/c mice [2]; 1 mg/kg p.o. b.i.d. 5 days): no anti-AHR effect
- effect on AHR (sRaw) (ova s/c BALB/c mice [2]; single oral dose 10 mg/kg acutely before measurement (data not shown)): without any significant effect on AHR
- BALF eosinophil population (ova s/c BALB/c mice [8]; 1 mg/kg p.o. b.i.d. 5 days): no significant effect
- BALF macrophage population (ova s/c BALB/c mice [8]; 1 mg/kg p.o. b.i.d. 5 days): no significant effect
- number of BALF CD4+ T cells (ova s/c BALB/c mice [8]; 1 mg/kg p.o. b.i.d. 5 days): reduced
- total inflammatory cells (leukocyte numbers) in BALF (ova s/c BALB/c mice [8]; 1 mg/kg p.o. b.i.d. 5 days): did not significantly change
- mucous levels in the airways (ova s/c mice [10]; 1 mg/kg b.i.d. 5 days): no effect
